Results: ChEMBL document CHEMBL4261658, “4-Hydroxy-3-nitro-5-ureido-benzenesulfonamides Selectively Target the Tumor-Associated Carbonic Anhydrase Isoforms IX and XII Showing Hypoxia-Enhanced Antiproliferative Profiles” (J Med Chem, 2018)
pIC50, pKi: −log10 of the molar value.

Assays:
HT-29 [1] = assay: Cytotoxicity against human HT-29 cells assessed as cell viability at 200 uM after 48 hrs under normoxic conditions by MTT assay (reference value: 100%); format: functional; details: for viability at 200 µM: Homo sapiens, HT-29, 48 h, read-out: Activity
Outline: (§1)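 Cells cultured in high-glucose DMEM with 20% FBS at 37 °C and 5% CO2, seeded at 1x10^4/well, then dosed 24 h later (0–200 μM) for 48 h. Hypoxia: 1% O2, 5% CO2, balance N2 in a hypoxic workstation; normoxia: 20% O2 in air, 5% CO2. MTT (1 mg/ml) for 30 min at 37 °C, formazan dissolved in DMSO, A550. Untreated control set to 100%; quadruplicates, ≥3 cell batches, mean ± S.E.M.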

HT-29 [2] = assay: Cytotoxicity against human HT-29 cells assessed as cell viability at 100 uM after 48 hrs under normoxic conditions by MTT assay (reference value: 100%); format: functional; details: for viability at 100 µM: Homo sapiens, HT-29, 48 h, read-out: Activity; outline: as §1
HT-29 [3] = assay: Cytotoxicity against human HT-29 cells assessed as cell viability at 30 uM after 48 hrs under normoxic conditions by MTT assay (reference value: 100%); format: functional; details: for viability at 30 µM: Homo sapiens, HT-29, 48 h, read-out: Activity; outline: as §1
HT-29 [4] = assay: Cytotoxicity against human HT-29 cells assessed as cell viability at 30 uM after 48 hrs under hypoxic conditions by MTT assay (reference value: 100%); format: functional; details: for viability at 30 µM: Homo sapiens, HT-29, 48 h, read-out: Activity; outline: as §1
HT-29 [5] = assay: Cytotoxicity against human HT-29 cells assessed as cell viability at 200 uM after 48 hrs under hypoxic conditions by MTT assay (reference value: 100%); format: functional; details: for viability at 200 µM: Homo sapiens, HT-29, 48 h, read-out: Activity; outline: as §1
HT-29 [6] = assay: Cytotoxicity against human HT-29 cells assessed as cell viability at 100 uM after 48 hrs under hypoxic conditions by MTT assay (reference value: 100%); format: functional; details: for viability at 100 µM: Homo sapiens, HT-29, 48 h, read-out: Activity; outline: as §1
MDA-MB-231 [7] = assay: Cytotoxicity against human MDA-MB-231 cells assessed as cell viability at 100 uM after 48 hrs under normoxic conditions by MTT assay (reference value: 100%); format: functional; details: MDA-MB-231, 48 h, read-out: Activity; outline: as §1
PC-3 [8] = assay: Cytotoxicity against human PC3 cells assessed as cell viability at 100 uM after 48 hrs under normoxic conditions by MTT assay (reference value: 100%); format: functional; details: PC-3, 48 h, read-out: Activity; outline: as §1
PC-3 [9] = assay: Cytotoxicity against human PC3 cells assessed as cell viability at 200 uM after 48 hrs under normoxic conditions by MTT assay (reference value: 100%); format: functional; details: PC-3, 48 h, read-out: Activity; outline: as §1
PC-3 [10] = assay: Cytotoxicity against human PC3 cells assessed as cell viability at 100 uM after 48 hrs under hypoxic conditions by MTT assay (reference value: 100%); format: functional; details: PC-3, 48 h, read-out: Activity; outline: as §1
MDA-MB-231 [11] = assay: Cytotoxicity against human MDA-MB-231 cells assessed as cell viability at 200 uM after 48 hrs under normoxic conditions by MTT assay (reference value: 100%); format: functional; details: MDA-MB-231, 48 h, read-out: Activity; outline: as §1
HT-29 [12] = assay: Cytotoxicity against human HT-29 cells assessed as reduction in cell viability after 48 hrs under normoxic conditions by MTT assay; format: functional, cell-based; details: for pIC50: HT-29, 48 h; outline: as §1
HT-29 [13] = assay: Cytotoxicity against human HT-29 cells assessed as reduction in cell viability after 48 hrs under hypoxic conditions by MTT assay; format: functional, cell-based; details: for pIC50: HT-29, 48 h; outline: as §1
Carbonic anhydrase 12 = Carbonic anhydrase 12 (Homo sapiens, UniProt O43570)
Carbonic anhydrase 9 = Carbonic anhydrase 9 (Homo sapiens, UniProt Q16790); assay: Inhibition of carbonic anhydrase 9 (unknown origin) preincubated for 15 mins by stopped flow CO2 hydration assay
MDA-MB-231 [14] = assay: Cytotoxicity against human MDA-MB-231 cells assessed as reduction in cell viability after 48 hrs under hypoxic conditions by MTT assay; format: functional, cell-based; details: for pIC50: MDA-MB-231, 48 h; outline: as §1
PC-3 [15] = assay: Cytotoxicity against human PC3 cells assessed as cell viability at 30 uM after 48 hrs under normoxic conditions by MTT assay (reference value: 100%); format: functional; details: PC-3, 48 h, read-out: Activity; outline: as §1
PC-3 [16] = assay: Cytotoxicity against human PC3 cells assessed as reduction in cell viability after 48 hrs under hypoxic conditions by MTT assay; format: functional, cell-based; details: for pIC50: PC-3, 48 h; outline: as §1
PC-3 [17] = assay: Cytotoxicity against human PC3 cells assessed as cell viability at 30 uM after 48 hrs under hypoxic conditions by MTT assay (reference value: 100%); format: functional; details: PC-3, 48 h, read-out: Activity; outline: as §1
MDA-MB-231 [18] = assay: Cytotoxicity against human MDA-MB-231 cells assessed as reduction in cell viability after 48 hrs under normoxic conditions by MTT assay; format: functional, cell-based; details: for pIC50: MDA-MB-231, 48 h; outline: as §1
MDA-MB-231 [19] = assay: Cytotoxicity against human MDA-MB-231 cells assessed as cell viability at 100 uM after 48 hrs under hypoxic conditions by MTT assay (reference value: 100%); format: functional; details: MDA-MB-231, 48 h, read-out: Activity; outline: as §1
MDA-MB-231 [20] = assay: Cytotoxicity against human MDA-MB-231 cells assessed as cell viability at 30 uM after 48 hrs under hypoxic conditions by MTT assay (reference value: 100%); format: functional; details: MDA-MB-231, 48 h, read-out: Activity; outline: as §1
PC-3 [21] = assay: Cytotoxicity against human PC3 cells assessed as cell viability at 200 uM after 48 hrs under hypoxic conditions by MTT assay (reference value: 100%); format: functional; details: PC-3, 48 h, read-out: Activity; outline: as §1
MDA-MB-231 [22] = assay: Cytotoxicity against human MDA-MB-231 cells assessed as cell viability at 200 uM after 48 hrs under hypoxic conditions by MTT assay (reference value: 100%); format: functional; details: MDA-MB-231, 48 h, read-out: Activity; outline: as §1
MDA-MB-231 [23] = assay: Cytotoxicity against human MDA-MB-231 cells assessed as cell viability at 30 uM after 48 hrs under normoxic conditions by MTT assay (reference value: 100%); format: functional; details: MDA-MB-231, 48 h, read-out: Activity; outline: as §1
PC-3 [24] = assay: Cytotoxicity against human PC3 cells assessed as reduction in cell viability after 48 hrs under normoxic conditions by MTT assay; format: functional, cell-based; details: for pIC50: PC-3, 48 h; outline: as §1

Chain of Carbonic anhydrase 12 (O43570 whole entry): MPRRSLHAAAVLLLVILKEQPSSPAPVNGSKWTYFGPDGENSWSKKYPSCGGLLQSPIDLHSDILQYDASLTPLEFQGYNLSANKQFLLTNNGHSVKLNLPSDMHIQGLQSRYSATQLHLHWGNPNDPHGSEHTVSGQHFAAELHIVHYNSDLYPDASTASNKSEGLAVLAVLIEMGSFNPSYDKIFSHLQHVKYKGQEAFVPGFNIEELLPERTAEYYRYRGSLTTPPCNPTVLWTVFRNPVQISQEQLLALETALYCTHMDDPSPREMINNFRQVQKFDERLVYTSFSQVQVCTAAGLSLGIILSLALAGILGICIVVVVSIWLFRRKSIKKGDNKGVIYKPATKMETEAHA

**Q.** `CC(=O)Nc1nnc(S(N)(=O)=O)s1` [ACETAZOLAMIDE] was tested. Which Activity (HT-29 [1]) did it give?
**A.** 96.9%

**Q.** What about the Activity (HT-29 [2]) of the same compound?
**A.** 100.7%

**Q.** What about the Activity (HT-29 [3]) of the same compound?
**A.** 96.9%

**Q.** What about the Activity (HT-29 [4]) of the same compound?
**A.** 107.6%

**Q.** And the Activity (HT-29 [5])?
**A.** 90.9%

**Q.** And the Activity (HT-29 [6])?
**A.** 101.7%

**Q.** Which results are given for `NS(=O)(=O)c1cc(NC(=O)Nc2c(F)c(F)c(F)c(F)c2F)c(O)c([N+](=O)[O-])c1`?
**A.** viability at 100 µM (MDA-MB-231 [7]): 66.7%; viability at 200 µM (HT-29 [1]): 99.6%; viability at 100 µM (PC-3 [8]): 61.7%; viability at 100 µM (HT-29 [2]): 102%; viability at 200 µM (PC-3 [9]): 60.2%; viability at 100 µM (PC-3 [10]): 53.2%; viability at 200 µM (MDA-MB-231 [11]): 60.2%; Activity (HT-29 [12]): Dose-dependent effect; pIC50 (HT-29 [12]): < 3.70; Activity (HT-29 [13]): Dose-dependent effect; pIC50 (HT-29 [13]): < 3.70; pKi (Carbonic anhydrase 12): 7.10; pKi (Carbonic anhydrase 9): 6.54; viability at 30 µM (HT-29 [3]): 106%; Activity (MDA-MB-231 [14]): Dose-dependent effect; pIC50 (MDA-MB-231 [14]): 4.00; viability at 30 µM (PC-3 [15]): 69%; viability at 30 µM (HT-29 [4]): 75.6%; viability at 200 µM (HT-29 [5]): 65.3%; Activity (PC-3 [16]): Dose-dependent effect; pIC50 (PC-3 [16]): < 3.70; viability at 30 µM (PC-3 [17]): 63.2%; Activity (MDA-MB-231 [18]): Dose-dependent effect; pIC50 (MDA-MB-231 [18]): < 3.70; viability at 100 µM (MDA-MB-231 [19]): 50.2%; viability at 30 µM (MDA-MB-231 [20]): 56.2%; viability at 200 µM (PC-3 [21]): 50.6%; viability at 200 µM (MDA-MB-231 [22]): 40.5%; viability at 30 µM (MDA-MB-231 [23]): 95.7%; Activity (PC-3 [24]): Dose-dependent effect; pIC50 (PC-3 [24]): < 3.70; viability at 100 µM (HT-29 [6]): 70.2%

**Q.** For `CC(=O)OC[C@@H]1O[C@@H](OC(C)=O)[C@@H](NC(=O)Nc2cc(S(N)(=O)=O)cc([N+](=O)[O-])c2O)[C@H](OC(C)=O)[C@H]1OC(C)=O`, which viability at 100 µM (MDA-MB-231 [7]) is on record?
**A.** 111%

**Q.** And the viability at 200 µM (HT-29 [1])?
**A.** 103%

**Q.** And the viability at 100 µM (PC-3 [8])?
**A.** 67.5%

**Q.** And the viability at 100 µM (HT-29 [2])?
**A.** 100%

**Q.** What about the viability at 200 µM (PC-3 [9]) of the same compound?
**A.** 68.3%

**Q.** What about the viability at 100 µM (PC-3 [10]) of the same compound?
**A.** 85.2%

**Q.** What about the viability at 200 µM (MDA-MB-231 [11]) of the same compound?
**A.** 103%

**Q.** And the Activity (HT-29 [12])?
**A.** Dose-dependent effect

**Q.** And the pIC50 (HT-29 [12])?
**A.** < 3.70

**Q.** What about the Activity (HT-29 [13]) of the same compound?
**A.** Dose-dependent effect

**Q.** And the pIC50 (HT-29 [13])?
**A.** < 3.70

**Q.** What about the pKi (Carbonic anhydrase 12) of the same compound?
**A.** 6.10

**Q.** What about the pKi (Carbonic anhydrase 9) of the same compound?
**A.** 6.54

**Q.** What about the viability at 30 µM (HT-29 [3]) of the same compound?
**A.** 111%

**Q.** What about the Activity (MDA-MB-231 [14]) of the same compound?
**A.** Dose-dependent effect

**Q.** What about the pIC50 (MDA-MB-231 [14]) of the same compound?
**A.** < 3.70

**Q.** What about the viability at 30 µM (PC-3 [15]) of the same compound?
**A.** 59.6%

**Q.** And the viability at 30 µM (HT-29 [4])?
**A.** 95.6%

**Q.** And the viability at 200 µM (HT-29 [5])?
**A.** 84.8%

**Q.** What about the Activity (PC-3 [16]) of the same compound?
**A.** Dose-dependent effect

**Q.** What about the pIC50 (PC-3 [16]) of the same compound?
**A.** < 3.70

**Q.** And the viability at 30 µM (PC-3 [17])?
**A.** 91.5%

**Q.** And the Activity (MDA-MB-231 [18])?
**A.** Dose-dependent effect

**Q.** And the pIC50 (MDA-MB-231 [18])?
**A.** < 3.70

**Q.** And the viability at 100 µM (MDA-MB-231 [19])?
**A.** 90.7%

**Q.** And the viability at 30 µM (MDA-MB-231 [20])?
**A.** 99.5%

**Q.** And the viability at 200 µM (PC-3 [21])?
**A.** 70.6%

**Q.** What about the viability at 200 µM (MDA-MB-231 [22]) of the same compound?
**A.** 65.9%

**Q.** What about the viability at 30 µM (MDA-MB-231 [23]) of the same compound?
**A.** 100%

**Q.** And the Activity (PC-3 [24])?
**A.** Dose-dependent effect

**Q.** And the pIC50 (PC-3 [24])?
**A.** < 3.70

**Q.** What about the viability at 100 µM (HT-29 [6]) of the same compound?
**A.** 79.8%

**Q.** What does the source list for `NS(=O)(=O)c1ccc(O)c([N+](=O)[O-])c1`?
**A.** pKi (Carbonic anhydrase 12): 6.80; pKi (Carbonic anhydrase 9): 6.92

**Q.** Which results are given for `NS(=O)(=O)c1cc(NC(=O)N[C@@H]2C(O)O[C@@H](CO)[C@H](O)[C@H]2O)c(O)c([N+](=O)[O-])c1` (stereo partly drawn)?
**A.** pKi (Carbonic anhydrase 12): 6.80; pKi (Carbonic anhydrase 9): 6.77

**Q.** How did the pKi (Carbonic anhydrase 12) turn out when `Cc1cc(NC(=O)Nc2cc(S(N)(=O)=O)cc([N+](=O)[O-])c2O)ccc1F` was run?
**A.** 6.06

**Q.** What about the pKi (Carbonic anhydrase 9) of the same compound?
**A.** 6.43

**Q.** How did the pKi (Carbonic anhydrase 12) turn out when `NS(=O)(=O)c1cc(NC(=O)c2ccccc2)c(OC(=O)c2ccccc2)c([N+](=O)[O-])c1` was run?
**A.** 6.52

**Q.** And the pKi (Carbonic anhydrase 9)?
**A.** 6.89
